The source made the active and inactive calls. No cut-off for these calls is given here.

We go through seven molecules from ChEMBL document CHEMBL1765012, “Novel interactions of fluorinated nucleotide derivatives targeting orotidine 5'-monophosphate decarboxylase” (J Med Chem, 2011).

One assay has as its system CHO. In words: Cytotoxicity against CHO cells. The assay is classed as cell-based. The note with it: Cricetulus griseus.
A further assay relates to Plasmodium falciparum. Kind of assay: Antimalarial activity against Plasmodium falciparum 3D7. The assay is classed as functional, organism-based.
A short description of assay [1]: Cytotoxicity against human OCI-AML1 cells. Type of assay: functional, cell-based.
For assay [2], the target named is Orotidine 5'-phosphate decarboxylase (Methanobacterium thermoautotrophicum) (UniProt O26232). Kind of assay: Covalent binding affinity to Methanobacterium thermoautotrophicum 5'-monophosphate decarboxylase by mass spectroscopy analysis. Particulars: Methanothermobacter thermautotrophicus. The essentials:
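Mt ODCase incubated overnight at room temperature with inhibitor (25 mM, in the dark; or 388 mM with 200 μM enzyme) in 50 mM Tris pH 7.5, 20 mM DTT, 40 mM NaCl. Enzyme mass measured by mass spectrometry against an inhibitor-free control; covalent adduct taken from a mass increase over native enzyme.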

The target in assay [3] is Orotidine 5'-phosphate decarboxylase (Methanobacterium thermoautotrophicum, UniProt O26232). In words: Irreversible inhibition of Methanobacterium thermoautotrophicum 5'-monophosphate decarboxylase.
Sequence of Orotidine 5'-phosphate decarboxylase (O26232 whole entry): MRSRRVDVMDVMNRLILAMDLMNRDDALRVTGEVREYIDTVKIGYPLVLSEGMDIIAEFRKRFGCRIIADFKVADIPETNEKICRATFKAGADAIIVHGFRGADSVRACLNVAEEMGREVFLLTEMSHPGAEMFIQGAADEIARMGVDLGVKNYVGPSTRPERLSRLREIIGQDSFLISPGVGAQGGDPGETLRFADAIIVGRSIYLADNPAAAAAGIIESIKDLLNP

Sequence of Orotidine 5'-phosphate decarboxylase (Methanobacterium thermoautotrophicum) (O26232 whole entry, looked up): as the sequence (O26232 whole entry) above

For `O=c1cc(I)n([C@@H]2O[C@H](CO)[C@@H](O)[C@H]2F)c(=O)[nH]1`, the values for the IC50 (with CHO; in the assay on Plasmodium falciparum; in assay [1]) were 1.36 mM, over 6 mM and over 0.05 mM, respectively.
Consider `[N-]=[N+]=Nc1cc(=O)[nH]c(=O)n1[C@@H]1O[C@H](COP(=O)(O)O)[C@@H](O)[C@H]1F`, for which, in assay [2], the outcome was Active. This molecule also registered a Ki in assay [3] of 1.2 mM.
Take `NC(=O)c1cc(=O)[nH]c(=O)n1[C@@H]1O[C@H](CO)[C@@H](O)[C@H]1F`: the results for the IC50 (in the assay on CHO; with Plasmodium falciparum; in assay [1]) were over 1 mM, over 2 mM and over 0.05 mM, respectively.
In the case of `N#Cc1cc(=O)[nH]c(=O)n1[C@@H]1O[C@H](CO)[C@@H](O)[C@H]1F`, the IC50 (as a rule, the concentration that gives 50% inhibition) with CHO is over 0.6 mM; in the assay on Plasmodium falciparum, over 1 mM; in assay [1], over 0.05 mM.
Turning to `O=c1cc(I)n([C@@H]2O[C@H](CP(=O)(O)O)[C@@H](O)[C@H]2F)c(=O)[nH]1`, the result in assay [2] was Active.
`[N-]=[N+]=Nc1cc(=O)[nH]c(=O)n1[C@@H]1O[C@H](CO)[C@@H](O)[C@H]1F`: the figures for the IC50 (with CHO; in the assay with Plasmodium falciparum; in assay [1]) were over 2 mM, over 1 mM and over 0.05 mM, respectively.
Turning to `N#Cc1cn([C@@H]2O[C@H](CO)[C@@H](O)[C@H]2F)c(=O)[nH]c1=O`, the results for the IC50 (in the assay on CHO; in the assay on Plasmodium falciparum; in assay [1]) were over 1 mM, 1.09 mM and over 0.05 mM, respectively.
